From ChEMBL document CHEMBL4028818, “Tricyclic 4,4-dimethyl-3,4-dihydrochromeno[3,4-d]imidazole derivatives as microsomal prostaglandin E2 synthase-1 (mPGES-1) inhibitors: SAR and in vivo efficacy in hyperalgesia pain model” (Bioorg Med Chem Lett, 2017)

Key:
Cytochrome P450 1A2 = molecular target: T1, Cytochrome P450 1A2 (Homo sapiens, UniProt P05177); assay: (§1) Inhibition of CYP1A2 in human liver microsomes at 10 uM measured after 20 mins in presence of NADPH by LC/MS/MS analysis relative to control; type: ADME; settings: microsomes, 20 min, 10 µM
T1 sequence (P05177 whole entry): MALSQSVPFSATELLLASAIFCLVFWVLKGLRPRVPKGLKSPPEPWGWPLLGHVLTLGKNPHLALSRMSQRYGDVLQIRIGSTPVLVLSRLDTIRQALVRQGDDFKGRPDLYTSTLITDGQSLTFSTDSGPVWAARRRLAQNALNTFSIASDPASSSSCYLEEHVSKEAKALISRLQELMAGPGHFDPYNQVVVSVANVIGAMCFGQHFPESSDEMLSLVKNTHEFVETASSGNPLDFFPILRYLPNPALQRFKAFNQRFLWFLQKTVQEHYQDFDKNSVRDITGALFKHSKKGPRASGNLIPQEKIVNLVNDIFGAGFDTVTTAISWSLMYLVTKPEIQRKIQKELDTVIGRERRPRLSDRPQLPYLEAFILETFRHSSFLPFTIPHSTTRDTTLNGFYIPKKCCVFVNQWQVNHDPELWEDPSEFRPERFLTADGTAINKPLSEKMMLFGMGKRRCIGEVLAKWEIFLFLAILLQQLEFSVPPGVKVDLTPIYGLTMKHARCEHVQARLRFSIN
In short: (§2)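 CYP isoforms 1A2, 2D6, 3A4, 2C9 and 2C19 were tested at 1 and 10 µM. Results are % inhibition compared with a no-inhibitor control, run in triplicate.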

Cytochrome P450 2D6 = Cytochrome P450 2D6 (Homo sapiens, UniProt P10635); assay: (§3) Inhibition of CYP2D6 in human liver microsomes at 10 uM measured after 20 mins in presence of NADPH by LC/MS/MS analysis relative to control; type: ADME; settings: microsomes, 20 min, 10 µM; in short: as §2
[1] = Tmax in Guinea pig at 100 mg/kg, po; type: ADME, organism-based, Cavia porcellus; settings: in vivo
In short: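 Single oral dose given to guinea pigs as a 0.5% methylcellulose suspension. Values are mean ± SD, n = 3.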

COX2 [2] = molecular target: T2, COX2 (Homo sapiens, UniProt P35354); assay: Inhibition of recombinant human N-terminal His-tagged COX2 expressed in baculovirus infected Sf21 insect cells assessed as decrease in PGE2 release at 1 uM using arachidonic acid as substrate preincubated for 15 mins followed by arachidonic acid addition measured after 5 mins relative to control; settings: probe arachidonic acid
T2 sequence (P35354 whole entry): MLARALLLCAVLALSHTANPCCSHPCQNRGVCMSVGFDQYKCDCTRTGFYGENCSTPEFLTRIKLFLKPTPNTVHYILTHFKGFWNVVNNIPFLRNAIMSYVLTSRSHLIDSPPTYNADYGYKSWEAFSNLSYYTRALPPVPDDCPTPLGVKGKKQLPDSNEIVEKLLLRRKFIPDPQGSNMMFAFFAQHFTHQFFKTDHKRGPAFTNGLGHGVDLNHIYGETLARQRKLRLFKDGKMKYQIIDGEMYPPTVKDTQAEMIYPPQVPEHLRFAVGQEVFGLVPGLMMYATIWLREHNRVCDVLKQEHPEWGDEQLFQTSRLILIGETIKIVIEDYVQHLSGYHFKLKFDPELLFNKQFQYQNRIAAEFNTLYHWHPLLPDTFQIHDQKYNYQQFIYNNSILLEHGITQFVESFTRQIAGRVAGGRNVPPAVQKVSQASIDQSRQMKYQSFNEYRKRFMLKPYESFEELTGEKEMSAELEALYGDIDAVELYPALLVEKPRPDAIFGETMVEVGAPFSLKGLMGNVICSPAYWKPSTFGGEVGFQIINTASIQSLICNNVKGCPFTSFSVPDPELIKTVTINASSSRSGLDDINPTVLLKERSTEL

COX2 [3] = molecular target: T2, COX2; assay: Inhibition of recombinant human N-terminal His-tagged COX2 expressed in baculovirus infected Sf21 insect cells assessed as decrease in PGE2 release at 10 uM using arachidonic acid as substrate preincubated for 15 mins followed by arachidonic acid addition measured after 5 mins relative to control; settings: probe arachidonic acid
Cavia porcellus = assay: Analgesic activity in Dunkin Hartley guinea pig hyperalgesia pain model assessed as inhibition of LPS-induced thermal hyperalgesia at 200 mg/kg, po qd administered 4 hrs prior to LPS stimulation measured after 4.5 hrs by plantar test relative to control; type: functional
In short: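 LPS was injected into the guinea pig plantar to induce thermal hyperalgesia, and compound was given orally. Response is expressed as % hyperalgesia, with a saline-injected naive group as 0% and the vehicle-treated LPS group as 100%. Values are mean ± SEM, n = 8 per dose group.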

CYP1A2 = molecular target: T3, CYP1A2 (Homo sapiens, UniProt P05177); assay: as §1; type: ADME; settings: liver microsomes; in short: as §2
T3 sequence (P05177 whole entry): T1 sequence (P05177 whole entry)

CYP2D6 = CYP2D6 (Homo sapiens, UniProt P10635); assay: as §3; type: ADME; settings: liver microsomes; in short: as §2
Chain of CYP2D6 (P10635 whole entry): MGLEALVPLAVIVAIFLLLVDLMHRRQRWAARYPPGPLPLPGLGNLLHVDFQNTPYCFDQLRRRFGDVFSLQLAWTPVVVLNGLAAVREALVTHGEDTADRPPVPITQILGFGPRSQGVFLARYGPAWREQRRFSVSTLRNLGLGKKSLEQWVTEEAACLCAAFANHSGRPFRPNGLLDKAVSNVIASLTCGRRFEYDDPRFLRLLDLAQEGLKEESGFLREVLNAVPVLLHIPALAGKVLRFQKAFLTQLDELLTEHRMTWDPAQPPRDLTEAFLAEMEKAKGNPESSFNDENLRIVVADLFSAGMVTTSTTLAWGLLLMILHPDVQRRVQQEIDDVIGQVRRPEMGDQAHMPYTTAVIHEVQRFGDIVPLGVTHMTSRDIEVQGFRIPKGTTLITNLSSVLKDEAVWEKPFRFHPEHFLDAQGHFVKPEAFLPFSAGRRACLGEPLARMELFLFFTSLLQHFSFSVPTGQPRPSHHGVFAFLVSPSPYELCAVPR

Chain of Cytochrome P450 2D6 (P10635 whole entry): as above

Row | inhibition (INH) (Cytochrome P450 1A2) | inhibition (INH) (Cytochrome P450 2D6) | Tmax [1] | inhibition at 5 min, 1 µM (COX2 [2]) | inhibition at 5 min, 10 µM (COX2 [3]) | inhibition at 20 min, 10 µM (CYP1A2) | inhibition at 20 min, 10 µM (CYP2D6) | SMILES | inhibition in vivo at 200 mg/kg (Cavia porcellus)
1 | Not Active | Not Active | 24 h | 2.37% | 24.2% |  |  | CC1(C)Oc2cc(-c3cccc(OC(F)(F)F)c3)ccc2-c2[nH]c(-c3c(F)cccc3Cl)nc21 | 38%
2 |  |  |  |  |  | 33.9% | 26.6% | CC1(C)Oc2cc(C#Cc3cc(Cl)ccc3F)ccc2-c2[nH]c(-c3c(F)cccc3Cl)nc21 | 
